Laboratory results from ChEMBL document CHEMBL3352381, “Discovery of covalent inhibitors of glyceraldehyde-3-phosphate dehydrogenase, a target for the treatment of malaria” (J Med Chem, 2014).
Active and inactive are the calls of the source. The rule behind the calls is not given here.

Experiments:
[1] = target: Glyceraldehyde-3-phosphate dehydrogenase (Plasmodium falciparum) (UniProt Q8T6B1); assay: Inhibition of undigested recombinant Plasmodium falciparum GAPDH at 200 uM measured after overnight incubation by mass spectroscopy
Glyceraldehyde-3-phosphate dehydrogenase (Plasmodium falciparum), sequence (Q8T6B1 as listed by the source): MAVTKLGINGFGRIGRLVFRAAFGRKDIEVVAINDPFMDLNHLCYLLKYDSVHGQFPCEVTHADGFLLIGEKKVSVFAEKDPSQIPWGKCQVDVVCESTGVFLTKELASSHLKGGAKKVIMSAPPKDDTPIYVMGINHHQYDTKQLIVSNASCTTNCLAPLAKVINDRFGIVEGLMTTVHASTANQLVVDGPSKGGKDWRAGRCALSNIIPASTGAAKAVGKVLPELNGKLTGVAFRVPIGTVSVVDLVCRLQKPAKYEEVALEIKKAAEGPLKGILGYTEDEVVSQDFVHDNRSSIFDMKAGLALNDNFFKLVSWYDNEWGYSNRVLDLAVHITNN
How it was run: (§1)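 Pf GAPDH incubated overnight with inhibitor at 200 μM. MALDI-TOF on undigested protein (double-layer CHCA matrix) or on tryptic digests (thin-layer CHCA), with MS/MS. Cys alkylation checked by 1 h treatment of 20 μM enzyme with 10-fold excess iodoacetamide before analysis.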

[2] = target: Glyceraldehyde-3-phosphate dehydrogenase (Plasmodium falciparum) (UniProt Q8T6B1); assay: Inhibition of recombinant Plasmodium falciparum GAPDH expressed in Escherichia coli assessed as ratio of kinact to Ki by Kitz-Wilson double-reciprocal plot
How it was run: (§2)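 Pf GAPDH incubated with inhibitor, aliquots withdrawn over time for activity assay; control enzyme kept without inhibitor under the same conditions. Activity normalized to the inhibitor-free value. Time courses fitted to a sum of two exponential decays. kobs obtained by fitting residual activity versus incubation time to a mechanism-based inhibition equation (kinact, Ki). Duplicates.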

[3] = target: Glyceraldehyde-3-phosphate dehydrogenase (Plasmodium falciparum) (UniProt Q8T6B1); assay: Inhibition of recombinant Plasmodium falciparum GAPDH expressed in Escherichia coli at 50 to 200 uM by time course assay; conditions: TDE = time-dependent effect; how it was run: as §2
[4] = target: Glyceraldehyde-3-phosphate dehydrogenase (Plasmodium falciparum) (UniProt Q8T6B1); assay: Inhibition of recombinant Plasmodium falciparum GAPDH expressed in Escherichia coli by time course assay; how it was run: as §2
[5] = target: Glyceraldehyde-3-phosphate dehydrogenase (Plasmodium falciparum) (UniProt Q8T6B1); assay: Irreversible inhibition of recombinant Plasmodium falciparum GAPDH expressed in Escherichia coli by time course assay
How it was run: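 Pf GAPDH was incubated with inhibitor at 50–300 μM, and enzyme activity was assayed over the incubation time. Activity was normalized to the same enzyme kept under identical conditions without inhibitor. Residual-activity time courses were fitted to a sum of two exponential decays. kobs was obtained by fitting the mechanism-based inhibition equation, giving kinact and Ki. Experiments were done in duplicate.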

[6] = target: Glyceraldehyde-3-phosphate dehydrogenase (Plasmodium falciparum) (UniProt Q8T6B1); assay: Inhibition of unmodified recombinant Plasmodium falciparum GAPDH at 200 uM measured after overnight incubation by mass spectroscopy in presence of trypsin; how it was run: as §1
[7] = target: Glyceraldehyde-3-phosphate dehydrogenase (Plasmodium falciparum) (UniProt Q8T6B1); assay: Inhibition of recombinant Plasmodium falciparum GAPDH expressed in Escherichia coli by UV-vis spectroscopy
How it was run: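 Enzyme at 400 μM incubated with inhibitor. Absorption spectra recorded until reaction completion to follow loss of the Racker band.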

[8] = target: Glyceraldehyde-3-phosphate dehydrogenase (Plasmodium falciparum) (UniProt Q8T6B1); assay: Inhibition of recombinant Plasmodium falciparum GAPDH expressed in Escherichia coli at 50 to 300 uM by time course assay; how it was run: as §2
[9] = target: Glyceraldehyde-3-phosphate dehydrogenase (Homo sapiens) (UniProt P04406); assay: Inhibition of human GAPDH assessed as ratio of kinact to Ki by Kitz-Wilson double-reciprocal plot at pH 7.4
Glyceraldehyde-3-phosphate dehydrogenase (Homo sapiens), sequence (P04406 2-335 limits assumed): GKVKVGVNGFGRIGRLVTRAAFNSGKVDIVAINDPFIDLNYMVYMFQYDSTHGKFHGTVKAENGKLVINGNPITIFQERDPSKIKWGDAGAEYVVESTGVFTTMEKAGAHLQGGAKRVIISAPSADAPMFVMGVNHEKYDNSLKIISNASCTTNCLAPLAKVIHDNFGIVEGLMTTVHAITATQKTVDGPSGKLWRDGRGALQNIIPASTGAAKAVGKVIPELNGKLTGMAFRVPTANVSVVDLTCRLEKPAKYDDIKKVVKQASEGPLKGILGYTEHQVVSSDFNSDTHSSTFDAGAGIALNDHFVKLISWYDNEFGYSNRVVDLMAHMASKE

SMILES: N[C@H](C(=O)OCc1ccccc1)[C@@H]1CC(Br)=NO1
- inhibition [1]: Active
- Ratio [2]: 6.6 M⁻¹ s⁻¹
- inhibition [3]: tde
- inhibition [4]: Dose-dependent effect

SMILES: N[C@H](C(=O)O)[C@@H]1CC(Br)=NO1
- inhibition [5]: Active
- Ratio [2]: 0.7 M⁻¹ s⁻¹
- inhibition [3]: tde
- inhibition [4]: Dose-dependent effect

SMILES: CC(C)(C)OC(=O)N1CC2ON=C(Br)C2C1 (racemic)
- Ratio [2]: 4.8 M⁻¹ s⁻¹
- inhibition [3]: tde
- inhibition [4]: Dose-dependent effect

SMILES: BrC1=NOC(c2ccncc2)C1 (racemic)
- Ratio [2]: 0.47 M⁻¹ s⁻¹
- inhibition [3]: tde
- inhibition [4]: Dose-dependent effect

SMILES: O=C(N[C@H](C(=O)O)[C@@H]1CC(Br)=NO1)OCc1ccccc1
- Ratio [2]: 2.6 M⁻¹ s⁻¹
- inhibition [6]: Active
- inhibition [3]: tde
- inhibition [4]: Dose-dependent effect

SMILES: COC(=O)[C@@H](N)[C@@H]1CC(Br)=NO1
- inhibition [1]: Active
- Ratio [2]: 10.7 M⁻¹ s⁻¹
- inhibition [6]: Active
- inhibition [3]: tde
- inhibition [4]: Dose-dependent effect

SMILES: O=C(O)CC1CC(Br)=NO1 (racemic)
- Ratio [2]: 0.7 M⁻¹ s⁻¹
- inhibition [3]: tde
- inhibition [4]: Dose-dependent effect

SMILES: BrC1=NOC(c2ccccc2)C1 (racemic)
- inhibition [5]: Active
- Ratio [2]: 10.3 M⁻¹ s⁻¹
- inhibition [7]: Active
- inhibition [3]: tde
- inhibition [4]: Dose-dependent effect

SMILES: N[C@H](C(=O)O)[C@@H]1CC(Cl)=NO1
- inhibition [5]: Active
- inhibition [3]: tde
- inhibition [4]: Dose-dependent effect

SMILES: CC(C)(C)OC(=O)NCC1CC(Br)=NO1 (racemic)
- inhibition [1]: Active
- Ratio [2]: 2.9 M⁻¹ s⁻¹
- inhibition [8]: Active
- inhibition [4]: Dose-dependent effect

SMILES: C=CC(N)=O
- Ratio [9]: 0.053 M⁻¹ s⁻¹

SMILES: C=CC=O
- Ratio [9]: 297 M⁻¹ s⁻¹

SMILES: ClC1=NOC(c2ccccc2)C1 (racemic)
- inhibition [5]: Active
- inhibition [3]: tde
- inhibition [4]: Dose-dependent effect

SMILES: Oc1ccc(C2CC(Br)=NO2)cc1 (racemic)
- Ratio [2]: 3.1 M⁻¹ s⁻¹
- inhibition [3]: tde
- inhibition [4]: Dose-dependent effect
